Consider four compounds from ChEMBL document CHEMBL1833842, “1,3-Dihydro-2H-indol-2-ones derivatives: design, synthesis, in vitro antibacterial, antifungal and antitubercular study” (2011).

Test [1] deals with Mycobacterium tuberculosis. The test can be described thus: Antituberculosis activity against 5 x 10^4 inoculum per tube Mycobacterium tuberculosis H37Rv after 24 hrs by Lowenstein-Jensen method. It is filed as functional. In short, it runs like this: (§1)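 Conventional Lowenstein-Jensen method. Compound dilutions were made from a DMSO stock and added to liquid L-J medium, which was sterilized by inspissation. Tubes were incubated 24 h at 37 °C, then streaked with H37Rv (5 × 10⁴ bacilli per tube) harvested into 0.85% saline. Growth was checked at 12, 22 and 28 days at 37 °C against medium-only controls. MIC was the concentration giving no colonies or <20 colonies.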

For test [2], the system named is Mycobacterium tuberculosis. The test can be described thus: Antituberculosis activity against 5 x 10^4 bacilli per tube Mycobacterium tuberculosis H37Rv assessed as growth inhibition at 0.20 ug/mL incubated for 24 hrs measured after 28 days. It is filed as functional. To be noted: read-out: GI. In short, it runs like this: as §1
The test system of test [3] is Mycobacterium tuberculosis. The test can be described thus: Antituberculosis activity against 5 x 10^4 bacilli per tube Mycobacterium tuberculosis H37Rv assessed as growth inhibition at 40 ug/mL incubated for 24 hrs measured after 28 days. It is filed as functional. To be noted: read-out: GI. In outline:
as §1

In another test the test system is Aspergillus clavatus. The test can be described thus: Antifungal activity against 10^8 CFU/mL Aspergillus clavatus MTCC 1323 by broth microdilution method. It is filed as functional. In outline: (§2)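 Fungal MTCC cultures came from IMTECH Chandigarh. Mueller-Hinton broth served as growth and dilution medium, with DMSO as diluent. Inoculum was set to 10⁸ CFU/mL by turbidity. Serial dilutions from a 2000 stock gave a primary screen at 500, 250 and 125, followed by a secondary dilution series for actives. MIC was the lowest concentration inhibiting growth.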

The next test relates to Aspergillus niger. The test can be described thus: Antifungal activity against 10^8 CFU/mL Aspergillus niger MTCC 282 by broth microdilution method. It is filed as functional. In outline: as §2
A general note: Broth dilution looks for growth in wells or tubes with falling amounts of substance.

The subject of the next test is Candida albicans. The test can be described thus: Antifungal activity against 10^8 CFU/mL Candida albicans MTCC 227 by broth microdilution method. It is filed as functional. In outline:
as §2

The test system of the next test is Bacillus subtilis. The test can be described thus: Antibacterial activity against 10^8 CFU/mL Bacillus subtilis MTCC 441 by broth microdilution method. It is filed as functional. In short, it runs like this:
(§3)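 MTCC bacterial strains from IMTECH Chandigarh were grown in Mueller-Hinton broth, which was also used to dilute the compounds. Inoculum was turbidity-adjusted to 10⁸ CFU/mL, and DMSO served as diluent. Compounds from a 2000 stock were screened first at 500, 250 and 125; actives were retested in a second dilution series. Tubes were incubated overnight at 37 °C, and MIC was the lowest concentration with no visible growth. Clear tubes were subcultured overnight at 37 °C to tell bacteriostatic from bactericidal.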

The test system of another test is Streptococcus pyogenes. The test can be described thus: Antibacterial activity against 10^8 CFU/mL Streptococcus pyogenes MTCC 442 by broth microdilution method. It is filed as functional. In short, it runs like this: as §3
The subject of another test is Staphylococcus aureus. The test can be described thus: Antibacterial activity against 10^8 CFU/mL Staphylococcus aureus MTCC 96 by broth microdilution method. It is filed as functional. In outline: as §3
Another test has as its system Salmonella typhi. The test can be described thus: Antibacterial activity against 10^8 CFU/mL Salmonella typhi MTCC 98 by broth microdilution method. To be noted: Salmonella enterica. It is filed as functional, Salmonella enterica subsp. enterica serovar Typhi. In outline: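 Broth microdilution in Mueller-Hinton broth with MTCC strains, inoculum adjusted by turbidity to 10⁸ CFU/mL. Compounds were diluted from DMSO. Primary screen used 500, 250 and 125 concentrations, and actives were serially diluted further. Tubes were incubated overnight at 37 °C. MIC was the lowest concentration with no visible growth. Clear tubes were subcultured overnight at 37 °C to judge bacteriostatic versus bactericidal.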

Another test concerns Klebsiella pneumoniae. The test can be described thus: Antibacterial activity against 10^8 CFU/mL Klebsiella pneumoniae MTCC 109 by broth microdilution method. It is filed as functional. In outline:
as §3

The subject of another test is Escherichia coli. The test can be described thus: Antibacterial activity against 10^8 CFU/mL Escherichia coli MTCC 443 by broth microdilution method. It is filed as functional. In outline: as §3
The test system of another test is Pseudomonas aeruginosa. The test can be described thus: Antibacterial activity against 10^8 CFU/mL Pseudomonas aeruginosa MTCC 1688 by broth microdilution method. It is filed as functional. In short, it runs like this: as §3
Test [4] has as its system Mycobacterium tuberculosis. The test can be described thus: Antituberculosis activity against 5 x 10^4 bacilli per tube Mycobacterium tuberculosis H37Rv assessed as growth inhibition at 100 ug/mL incubated for 24 hrs measured after 28 days. To be noted: read-out: GI. It is filed as functional. In outline: as §1
The subject of test [5] is Mycobacterium tuberculosis. The test can be described thus: Antituberculosis activity against 5 x 10^4 bacilli per tube Mycobacterium tuberculosis H37Rv assessed as growth inhibition at 50 ug/mL incubated for 24 hrs measured after 28 days. It is filed as functional. To be noted: read-out: GI. In short, it runs like this: as §1

As a reminder, the MIC is the least concentration at which growth counts as inhibited. Low values mean a more susceptible organism, high ones a less susceptible organism. In general, MIC99 refers to the lowest concentration that inhibits either 99% of growth or 99% of the strains tested, depending on the study. A lower MIC99 goes with higher susceptibility.

≈ marks a conversion by molar mass, not a printed value.

`NNC(=O)c1ccncc1` [ISONIAZID] displayed an MIC in [1] of 0.2 µg/mL (≈ 1.46 µM). In addition, in test [2], the inhibition of growth at 0.2 µg/mL is 99%.

As to `CO[C@H]1/C=C/O[C@@]2(C)Oc3c(C)c(O)c4c(O)c(c(/C=N/N5CCN(C)CC5)c(O)c4c3C2=O)NC(=O)/C(C)=C\C=C\[C@H](C)[C@H](O)[C@@H](C)[C@@H](O)[C@@H](C)[C@H](OC(C)=O)[C@@H]1C` [RIFAMPIN], 40 µg/mL (≈ 48.6 µM) was the least that counted as inhibitory in [1] (MIC). The inhibition of growth at 40 µg/mL in test [3] was 98%.

For `CC1=C(c2nnc(/N=C3\C(=O)Nc4ccc(Cl)cc43)s2)C(c2ccccc2)NC(=O)N1` (stereo not drawn), the MIC in [1] was 100 µg/mL (≈ 222 µM); in the test with Aspergillus clavatus, 500 µg/mL (≈ 1110 µM); against Aspergillus niger, 500 µg/mL (≈ 1110 µM); in the test with Candida albicans, above 1000 µg/mL. Also, the MIC99 is 200 µg/mL (≈ 444 µM) with Bacillus subtilis; 200 µg/mL (≈ 444 µM) against Streptococcus pyogenes; 200 µg/mL (≈ 444 µM) in the test on Staphylococcus aureus; 200 µg/mL (≈ 444 µM) against Salmonella typhi; 200 µg/mL (≈ 444 µM) in the test on Klebsiella pneumoniae; 100 µg/mL (≈ 222 µM) in the test with Escherichia coli. In addition, in the test on Pseudomonas aeruginosa, the MIC99 was found to be 200 µg/mL (≈ 444 µM). The inhibition of growth at 100 µg/mL in [4] is 98%.

Turning to `CC1=C(c2nnc(/N=C3\C(=O)Nc4ccc(F)cc43)s2)C(c2ccccc2)NC(=O)N1` (stereo not drawn), the MIC in test [1] turned out to be 50 µg/mL (≈ 115 µM); against Aspergillus clavatus it was 200 µg/mL (≈ 460 µM); against Aspergillus niger, 100 µg/mL (≈ 230 µM); in the test on Candida albicans, 100 µg/mL (≈ 230 µM). Moreover, the MIC99 was 100 µg/mL (≈ 230 µM) against Bacillus subtilis; 100 µg/mL (≈ 230 µM) with Streptococcus pyogenes; 62.5 µg/mL (≈ 144 µM) in the test with Staphylococcus aureus; 100 µg/mL (≈ 230 µM) in the test on Salmonella typhi; 100 µg/mL (≈ 230 µM) in the test on Klebsiella pneumoniae; 100 µg/mL (≈ 230 µM) with Escherichia coli. In the test on Pseudomonas aeruginosa, this compound gave an MIC99 of 62.5 µg/mL (≈ 144 µM). Further, the inhibition of growth at 50 µg/mL in test [5] stood at 99%.
